Reference: ChEMBL document CHEMBL4706503, “A novel pipeline of 2-(benzenesulfonamide)-N-(4-hydroxyphenyl) acetamide analgesics that lack hepatotoxicity and retain antipyresis” (Eur J Med Chem, 2020)
Activity calls are given as the source filed them. No cut-off for these calls is given here.

Experiments:
Hepatocyte = test: Hepatotoxicity in primary human hepatocytes assessed as increase in lactate dehydrogenase release at 500 to 1000 uM measured after 3 to 12 hrs by fluorescence based analysis
[1] = Hepatotoxicity in CD1 mouse assessed as increase in serum alanine aminotransferase level at 600 mg/kg, po measured after 12 hrs; format: toxicity, organism-based; details: in vivo
Procedure, shortened: (§1)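 Male CD1 mice fasted 15 h, given 600 mg/kg po, then fed ad libitum for 12 h. Whole blood taken by transcardial perfusion under 5% isoflurane, without anticoagulant, clotted 0.5 h at 25 °C, spun 1000 g 5 min at 4 °C. Serum stored at −80 °C, then assayed with commercial kits. n = 5 mice per compound; vehicle 0.9% NaCl.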

[2] = Renal toxicity in CD1 mouse assessed as increase in serum creatinine level at 600 mg/kg, po measured after 12 hrs; format: organism-based; details: in vivo; procedure, shortened: as §1
[3] = Hepatotoxicity in CD1 mouse assessed as increase in serum alkaline phosphatase level at 600 mg/kg, po measured after 12 hrs; format: toxicity, organism-based; details: in vivo; procedure, shortened: as §1
[4] = Hepatotoxicity in CD1 mouse assessed as increase in serum aspartate aminotransferase level at 600 mg/kg, po measured after 12 hrs; format: toxicity, organism-based; details: in vivo; procedure, shortened: as §1
Cytochrome P450 2D6 = Cytochrome P450 2D6 (Homo sapiens, UniProt P10635); test: Inhibition of CYP2D6 (unknown origin) in baculosomes preincubated for 20 mins followed by addition of CYP enzyme-specific substrate and NADP+ and measured after 30 mins by fluorescence based analysis; format: ADME
Procedure, shortened: (§2)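 Vivid fluorogenic screen: each compound was premixed with CYP baculosomes and a regeneration system (glucose-6-phosphate plus G6P dehydrogenase) for 20 min at room temperature. Isozyme-specific substrate and NADP+ were then added for 30 min at room temperature. Reaction stopped with 0.5 M Tris base; metabolite fluorescence read. IC50 taken from 10-point titration curves.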

[5] = Toxicity in CD1 mouse assessed as animal survival rate at 600 mg/kg, ip measured for every 4 hrs upto 48 hrs by Kaplan-Meier plot analysis; format: organism-based; details: in vivo
Procedure, shortened: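 Male CD1 mice, four groups of n = 20, given 600 mg/kg ip or 0.9% NaCl vehicle; live animals counted every 4 h for 48 h; Kaplan-Meier survival curves plotted.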

HepaRG [6] = test: Hepatotoxicity in human HepaRG cells assessed as increase in lactate dehydrogenase release at 50 to 5000 uM […]; format: toxicity, cell-based; details: dose 50-5000 µM
CYP3A4 = CYP3A4 (Homo sapiens, UniProt P08684); test: Inhibition of CYP3A4 (unknown origin) in baculosomes preincubated for 20 mins followed by addition of CYP enzyme-specific substrate and NADP+ and measured after 30 mins by fluorescence based analysis relative to control
Mus musculus [7] = test: Analgesic activity in po dosed CD1 mouse assessed as inhibition of acetic acid-induced abdominal writhing treated with acetic acid 25 mins post drug administration and measured after 5 mins for 10 mins; format: functional; details: 40 min
Procedure, shortened: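 Male CD1 mice fasted 15 h; drug suspended in 0.9% NaCl with ≤10% DMSO given po at 5, 10, 20, 40, 80 mg/kg. 0.4% acetic acid 10 mL/kg ip 25 min later; writhes counted 10 min starting 5 min after acid. Compared to vehicle; mean ± SEM, n > 15 per group; ED50 from dose-response curves.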

[8] = Drug metabolism in CD1 mouse serum assessed as NAPQI formation at 600 mg/kg, ip measured after 12 hrs by LC-MS/MS analysis; format: ADME, organism-based; details: in vivo
Procedure, shortened: (§3)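 Male CD1 mice dosed at 600 mg/kg (ip or po). Serum extracted twice with 3 vol ethyl acetate on ice (30 min, 3000 g spin), dried under N2, redissolved in 1:1 MeOH:H2O. LC-MS/MS in positive electrospray MRM mode monitoring m/z 150.3→108.1, identity checked against spiked NAPQI standard retention time (5.1 min).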

Cytochrome P450 3A4 = Cytochrome P450 3A4 (Homo sapiens, UniProt P08684); test: Inhibition of CYP3A4 (unknown origin) in baculosomes preincubated for 20 mins followed by addition of CYP enzyme-specific substrate and NADP+ and measured after 30 mins by fluorescence based analysis; format: ADME; procedure, shortened: as §2
[9] = Hepatotoxicity in CD1 mouse assessed as increase in apoptotic nuclei at 600 mg/kg, po measured after 12 hrs by TUNEL staining; format: toxicity, organism-based; details: in vivo
Procedure, shortened: (§4)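 At 12 h, mice under 5% isoflurane were exsanguinated with saline and perfusion-fixed with 10% NBF; livers fixed 24 h, moved to 80% EtOH, paraffin-embedded and sectioned. Stains: H&E (100x), nitrotyrosine, ZO-1 (200x; 3D stacks at 1000x), TUNEL (200x).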

[10] = Drug metabolism in CD1 mouse serum assessed as NAPQI formation at 600 mg/kg, po measured after 12 hrs by LC-MS/MS analysis; format: ADME, organism-based; details: in vivo; procedure, shortened: as §3
[11] = Hepatotoxicity in CD1 mouse assessed as liver architecture at 600 mg/kg, po measured after 12 hrs by hematoxylin and eosin staining based optical microscopy; format: toxicity, organism-based; details: in vivo; procedure, shortened: as §4
CYP2E1 = CYP2E1 (Homo sapiens, UniProt P05181); test: Inhibition of CYP2E1 (unknown origin) in baculosomes preincubated for 20 mins followed by addition of CYP enzyme-specific substrate and NADP+ and measured after 30 mins by fluorescence based analysis relative to control
Rattus norvegicus = test: Analgesic activity in ip dosed complete freund's adjuvant-induced Sprague Dawley rat model of hyperalgesia assessed as inhibition of inflammatory pain measured after 30 mins by von Frey analgesimetric method; format: functional; details: 0.5 h
HepaRG [12] = test: Hepatotoxicity in human HepaRG cells assessed as decrease in GSH level at 50 to 5000 uM measured after 6 to 24 hrs by Thiol tracker violet dye based fluorescence analysis; format: toxicity, cell-based; details: dose lower 50 µM, time lower 6 hrs, dose upper 5000 µM, time upper 24 hrs
Procedure, shortened: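 HepaRG cells (80% confluent, serum-starved 6–8 h) exposed to 50, 100, 1000 or 5000 μM for 6, 12 or 24 h. Medium then removed and cells rinsed with D-PBS-conditioned medium. Cells were stained 30 min with ThiolTracker Violet; fluorescence read at ex 404/em 526 nm and reported as RFU for cellular GSH.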

Mus musculus [13] = test: Antipyretic activity against Baker's yeast-induced hyperthermia model in CD1 mouse at 80 mg/kg, po at 2 hrs post-injection by thermometer based analysis; format: functional, organism-based
Procedure, shortened: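 Male CD1 mice fasted overnight (15 h); baseline rectal temperature taken, then ip pyrogen (15% baker's yeast, 0.1 mL/kg). Rectal temperature read 4 h later; only febrile animals used, grouped by equal mean temperature. Drug or 0.9% NaCl given po at 80 mg/kg; rectal temperature recorded 2 h later; fall compared with 4 h fever value. Mean ± SEM, n = 10; one-way ANOVA with Sidak post-hoc.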

[14] = Hepatotoxicity in CD1 mouse assessed as loss of chicken wire hepatic tight junctions at 600 mg/kg, po measured after 12 hrs by ZO-1 staining based optical microscopy; format: toxicity, organism-based; details: in vivo; procedure, shortened: as §4
[15] = Hepatotoxicity in CD1 mouse assessed as increase in nitrotyrosine formation in liver at 600 mg/kg, po measured after 12 hrs by nitrotyrosine immunostaining based optical microscopy; details: in vivo
[16] = Hepatotoxicity in CD1 mouse assessed as centrilobular hepatic hemorrhagic necrosis at 600 mg/kg, po measured after 12 hrs by hematoxylin and eosin staining based optical microscopy; format: toxicity, organism-based; details: in vivo; procedure, shortened: as §4

Sequence of Cytochrome P450 2D6 (P10635 whole entry): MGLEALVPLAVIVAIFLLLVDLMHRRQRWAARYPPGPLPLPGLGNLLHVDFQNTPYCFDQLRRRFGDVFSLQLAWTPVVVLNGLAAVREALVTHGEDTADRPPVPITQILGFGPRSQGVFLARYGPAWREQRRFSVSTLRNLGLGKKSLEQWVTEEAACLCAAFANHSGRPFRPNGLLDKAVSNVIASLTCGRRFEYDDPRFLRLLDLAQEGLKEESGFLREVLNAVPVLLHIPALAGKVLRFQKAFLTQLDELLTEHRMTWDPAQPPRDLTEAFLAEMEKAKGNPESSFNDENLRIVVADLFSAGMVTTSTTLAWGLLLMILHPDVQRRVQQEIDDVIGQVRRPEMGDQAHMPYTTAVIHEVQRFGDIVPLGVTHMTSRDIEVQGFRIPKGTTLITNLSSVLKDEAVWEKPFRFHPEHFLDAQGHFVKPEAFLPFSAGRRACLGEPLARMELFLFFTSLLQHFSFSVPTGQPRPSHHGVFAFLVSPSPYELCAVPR
Sequence of Cytochrome P450 3A4 (P08684 whole entry): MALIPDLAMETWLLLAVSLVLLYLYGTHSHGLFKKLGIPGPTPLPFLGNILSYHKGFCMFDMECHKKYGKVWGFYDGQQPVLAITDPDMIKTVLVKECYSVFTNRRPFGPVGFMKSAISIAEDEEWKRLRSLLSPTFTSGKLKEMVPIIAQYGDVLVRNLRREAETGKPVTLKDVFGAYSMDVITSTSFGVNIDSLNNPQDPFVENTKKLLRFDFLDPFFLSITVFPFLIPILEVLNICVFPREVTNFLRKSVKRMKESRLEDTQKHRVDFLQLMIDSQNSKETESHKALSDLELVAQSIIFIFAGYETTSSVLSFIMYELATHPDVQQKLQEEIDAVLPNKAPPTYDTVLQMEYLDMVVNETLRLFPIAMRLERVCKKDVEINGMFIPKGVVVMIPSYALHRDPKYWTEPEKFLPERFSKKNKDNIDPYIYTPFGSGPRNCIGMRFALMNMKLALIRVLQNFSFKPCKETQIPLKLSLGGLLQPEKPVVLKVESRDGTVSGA
Sequence of CYP3A4 (P08684 whole entry): as above
Sequence of CYP2E1 (P05181 whole entry): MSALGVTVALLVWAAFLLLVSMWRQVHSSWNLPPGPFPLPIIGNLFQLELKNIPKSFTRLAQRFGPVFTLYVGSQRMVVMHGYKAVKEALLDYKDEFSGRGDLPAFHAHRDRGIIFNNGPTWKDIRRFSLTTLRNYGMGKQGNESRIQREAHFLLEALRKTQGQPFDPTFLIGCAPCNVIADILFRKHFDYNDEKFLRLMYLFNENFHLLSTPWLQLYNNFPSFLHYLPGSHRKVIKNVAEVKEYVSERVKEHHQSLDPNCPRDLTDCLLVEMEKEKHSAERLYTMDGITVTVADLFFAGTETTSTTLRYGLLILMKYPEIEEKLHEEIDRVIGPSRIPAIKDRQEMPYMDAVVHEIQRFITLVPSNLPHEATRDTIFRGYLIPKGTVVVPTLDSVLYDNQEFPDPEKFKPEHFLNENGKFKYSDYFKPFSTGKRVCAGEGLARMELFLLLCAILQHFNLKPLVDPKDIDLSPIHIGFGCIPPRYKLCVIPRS

Row | Compound | Activity (Hepatocyte) | Activity [1] | Activity [2] | Activity [3] | Activity [4] | further results
1 | O=C(CNS(=O)(=O)c1ccccc1C(=O)NCc1ccccc1)Nc1ccc(O)cc1 | Toxic | – | – | – | – | –
2 | CC(C)NC(=O)c1ccccc1S(=O)(=O)NCC(=O)Nc1ccc(O)cc1 | Toxic | – | – | – | – | –
3 | Cc1ccc(CNC(=O)c2ccccc2S(=O)(=O)NCC(=O)Nc2ccc(O)cc2)cc1 | Toxic | Non-Toxic | Non-Toxic | Non-Toxic | Non-Toxic | –
4 | O=C(CNS(=O)(=O)c1ccccc1C(=O)NCCc1ccc(O)c(O)c1)Nc1ccc(O)cc1 | Non-Toxic | Non-Toxic | Non-Toxic | Non-Toxic | Non-Toxic | IC50 (Cytochrome P450 2D6): > 10 µM; survival at 48 h [5]: 100%; Activity (HepaRG [6]): Non-Toxic; inhibition at 0.5 h (CYP3A4): 25%; ED50 (Mus musculus [7]): 14.7 µmol/kg; Drug metabolism [8]: Metabolite_Notdetected; IC50 (Cytochrome P450 3A4): 4.82 µM; Activity [9]: Non-Toxic; Drug metabolism [10]: Metabolite_Notdetected; Activity [11]: Non-Toxic; inhibition at 0.5 h (CYP2E1): 25%; ED50 (Rattus norvegicus): 177 µmol/kg; Activity (HepaRG [12]): Non-Toxic; Activity (Mus musculus [13]): Active; Activity [14]: Non-Toxic; Activity [15]: Non-Toxic
5 | NC(=O)c1ccccc1S(=O)(=O)NCC(=O)Nc1ccc(O)cc1 | Toxic | – | – | – | – | –
6 | COc1ccc(CNC(=O)c2ccccc2S(=O)(=O)NCC(=O)Nc2ccc(O)cc2)cc1 | Toxic | Non-Toxic | Non-Toxic | Non-Toxic | Non-Toxic | –
7 | O=C(CNS(=O)(=O)c1ccccc1C(=O)NCc1cccc(Cl)c1)Nc1ccc(O)cc1 | Toxic | Non-Toxic | Non-Toxic | Non-Toxic | Non-Toxic | –
8 | CNC(=O)c1ccccc1S(=O)(=O)NCC(=O)Nc1ccc(O)cc1 | Non-Toxic | Non-Toxic | Non-Toxic | Non-Toxic | Non-Toxic | IC50 (Cytochrome P450 2D6): > 10 µM; survival at 48 h [5]: 100%; Activity (HepaRG [6]): Non-Toxic; ED50 (Mus musculus [7]): 45.2 µmol/kg; Drug metabolism [8]: Metabolite_Notdetected; IC50 (Cytochrome P450 3A4): > 10 µM; Activity [9]: Non-Toxic; Drug metabolism [10]: Metabolite_Notdetected; Activity [11]: Non-Toxic; ED50 (Rattus norvegicus): 198 µmol/kg; Activity (HepaRG [12]): Non-Toxic; Activity (Mus musculus [13]): Active; Activity [14]: Non-Toxic; Activity [15]: Non-Toxic
9 | CC(=O)Nc1ccc(O)cc1 [ACETAMINOPHEN] | – | Toxic | Toxic | Toxic | Toxic | IC50 (Cytochrome P450 2D6): > 10 µM; Activity (HepaRG [6]): Toxic; ED50 (Mus musculus [7]): 68.6 µmol/kg; Drug metabolism [8]: Metabolite_Detected; Activity [9]: Toxic; Drug metabolism [10]: Metabolite_Detected; Activity [16]: Toxic; ED50 (Rattus norvegicus): 245 µmol/kg; Activity (HepaRG [12]): Toxic; Activity (Mus musculus [13]): Active; Activity [14]: Toxic; Activity [15]: Toxic
10 | O=C(CNS(=O)(=O)c1ccccc1C(=O)NCc1ccc(Cl)c(Cl)c1)Nc1ccc(O)cc1 | Non-Toxic | Non-Toxic | Non-Toxic | Non-Toxic | Non-Toxic | –
11 | O=C(CNS(=O)(=O)c1ccccc1C(=O)NCc1ccc([N+](=O)[O-])cc1)Nc1ccc(O)cc1 | Non-Toxic | Non-Toxic | Non-Toxic | Non-Toxic | Non-Toxic | –
12 | O=C(CNS(=O)(=O)c1ccccc1C(=O)NCCN1CCCC1)Nc1ccc(O)cc1 | Non-Toxic | Non-Toxic | Non-Toxic | Non-Toxic | Non-Toxic | –
13 | O=C(CNS(=O)(=O)c1ccccc1C(=O)N1CCOCC1)Nc1ccc(O)cc1 | Non-Toxic | – | – | – | – | –
14 | CC(C)CNC(=O)c1ccccc1S(=O)(=O)NCC(=O)Nc1ccc(O)cc1 | Toxic | Non-Toxic | Non-Toxic | Non-Toxic | Non-Toxic | –
15 | O=C(CNS(=O)(=O)c1ccccc1C(=O)NC1CCCC1)Nc1ccc(O)cc1 | Toxic | Non-Toxic | Non-Toxic | Non-Toxic | Non-Toxic | –
16 | CN(C)C(=O)c1ccccc1S(=O)(=O)NCC(=O)Nc1ccc(O)cc1 | Toxic | Non-Toxic | Non-Toxic | Non-Toxic | Non-Toxic | –
17 | O=C(CNS(=O)(=O)c1ccccc1C(=O)N1CCN(Cc2ccccc2)CC1)Nc1ccc(O)cc1 | Toxic | – | – | – | – | –
18 | CCCCNC(=O)c1ccccc1S(=O)(=O)NCC(=O)Nc1ccc(O)cc1 | Toxic | Non-Toxic | Non-Toxic | Non-Toxic | Non-Toxic | –
19 | O=C(CNS(=O)(=O)c1ccccc1C(=O)NCCc1ccccc1)Nc1ccc(O)cc1 | Toxic | – | – | – | – | –
20 | O=C(CNS(=O)(=O)c1ccccc1C(=O)NCc1ccccn1)Nc1ccc(O)cc1 | Toxic | Non-Toxic | Non-Toxic | Non-Toxic | Non-Toxic | –
